# Measurements: article PMC2574667 (Journal of Medicinal Chemistry, 2008)
# Entries after “also recorded” stand apart in the source; their conditions may differ. Like-named read-outs stand apart in the source and are kept apart here.
# Assays:
# [1] = first order in hydroxide ion; cited from earlier work
# [2] = format: physicochemical
# Procedure, shortened: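 Hydrolysis at 37 °C was run in 0.1 M phosphate pH 7.4 or 0.05 M citrate pH 3.8–4.6, in light-protected sealed bottles. Daily aliquots were scanned 200–400 nm for up to 11 days. First-order k came from ln(At − Ainf) versus time, with Ainf extrapolated when the reaction was incomplete. Runs in 1.0 M NaOH were followed directly in a thermostated spectrophotometer cell. Other media: NaOH, glycine/NaOH pH 10, phosphate pH 8.1.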
# [3] = tested on: intracellular L. major amastigotes; experiment: Assay for leishmanicidal activity in infected macrophages; format: cell-based, Leishmania major; details: 125 or 250 µM, up to 72 h, macrophages from iNOS-deficient mice
# Procedure, shortened: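 Macrophages were thioglycolate-elicited from the peritoneum of C57BL/6 iNOS-deficient mice, harvested 4 days after ip thioglycolate, and plated at 3 × 10^5/well in RPMI-1640 with 2.5% or 5% FBS. They were infected 4 h at 5:1 with lesion-derived MHOM/IL/81/FE/BNI amastigotes, then treated 72 h with medium and compound refreshed at 24 and 48 h. Diff-Quick counts at 0, 48 and 72 h gave parasites per 100 macrophages, as mean ±SD.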
# Nitrite accumulation = format: physicochemical; details: 37 °C; for nitrite recovery: 24 h incubation, PBS and cell culture medium containing 2.5% fetal calf serum
# Procedure, shortened: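 Compound at 0.25–1 mM was incubated 24 h at 37 °C, without cells, in PBS or in RPMI containing 2.5% fetal calf serum. NO release was estimated as accumulated nitrite by Griess assay. Solutions assayed immediately after dissolution served as the zero point.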
# [4] = tested on: N-acetylglucosaminidase from jack bean; experiment: Glycosidase-induced hydrolysis, jack bean enzyme; format: biochemical; details: 37 °C; for k, first order rate constant of enzymatic hydrolysis: JB enzyme 0.11 units/mL, 0.1 M phosphate pH 7.4, ultraviolet spectrophotometry
# Procedure, shortened: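 Jack bean β-N-acetylglucosaminidase (0.11 units/mL) was incubated with substrate (0.09–0.16 mM initial) at 37 °C in 0.1 M phosphate, pH 7.4, with 0.05 mM DTPA. NO was detected by chemiluminescence until evolution ceased, and the trace was integrated per mole of compound. Nitrite in the remaining solution was measured by Griess. First-order rate constants came from UV absorbance at 227 or 256 nm. Enzyme activity was checked with PNP-NAG at 25 °C.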
# [5] = tested on: peritoneal exudate macrophages from iNOS-deficient mice; experiment: Nitrite accumulation; format: cell-based; details: 0.25 mM, medium with 2.5% fetal calf serum, iNOS^−/− mouse macrophages, 24 h
# Procedure, shortened: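 Peritoneal exudate macrophages from iNOS-deficient mice were cultured 24 h at 37 °C in RPMI containing 2.5% fetal calf serum with 0.25 mM compound, alongside cell-free medium and PBS. Supernatants were harvested and cumulative NO was estimated as nitrite by Griess assay. Further runs used 125 or 250 µM with 0–5% FCS.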
# [6] = biological target: N-acetylglucosaminidase from human placenta (Homo sapiens, UniProt P07686); experiment: Glycosidase-induced hydrolysis, human placenta enzyme; format: biochemical; details: HP enzyme 0.044 units/mL, 37 °C, 0.1 M phosphate pH 7.4; ultraviolet spectrophotometry
# N-acetylglucosaminidase from human placenta, sequence (P07686 122-311 limits assumed): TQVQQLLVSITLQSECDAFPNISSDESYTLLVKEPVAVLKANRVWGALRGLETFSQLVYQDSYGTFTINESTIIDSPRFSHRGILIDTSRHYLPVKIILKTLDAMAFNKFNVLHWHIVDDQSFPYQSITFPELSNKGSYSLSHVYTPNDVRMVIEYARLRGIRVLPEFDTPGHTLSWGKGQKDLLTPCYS
# N-acetylglucosaminidase from human placenta, sequence (P07686 315-556 limits assumed): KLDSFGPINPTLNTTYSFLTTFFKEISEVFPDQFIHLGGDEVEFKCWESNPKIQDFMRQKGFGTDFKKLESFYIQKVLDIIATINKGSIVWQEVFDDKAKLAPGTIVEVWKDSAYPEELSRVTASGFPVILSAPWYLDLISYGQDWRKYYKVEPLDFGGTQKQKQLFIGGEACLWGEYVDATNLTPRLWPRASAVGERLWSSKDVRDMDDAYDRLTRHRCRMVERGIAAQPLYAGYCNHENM
# [7] = tested on: peritoneal exudate macrophages from iNOS-deficient mice; experiment: Viability of macrophage monolayers; format: cell-based, mouse; details: concentrations tested (125 or 250 µM); trypan blue staining, MTT assay
# Procedure, shortened: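 Infected macrophage monolayers from iNOS-deficient mice were exposed to compound at 125 or 250 µM. Viability was checked by microscopy with trypan blue staining of dead cells. Mitochondrial activity of the whole monolayer was read photometrically as MTT reduction to formazan, in triplicate.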
# [8] = phosphate buffer, pH 7.4, half-life pH 7.4, 0.1 M phosphate pH 7.4, 37 °C
smiles,measurement,setting,value
CCN(CC)/[N+]([O-])=N/O[C@@H]1O[C@H](CO)[C@@H](O)[C@H](O)[C@H]1O [3a],rate constant kOH^– of base-induced hydrolysis,[1],0.0053 M⁻¹ s⁻¹
same,half-life,[2]; [8],> 240 h
"CCN(CC)/[N+]([O-])=N/O[C@H]1O[C@H](CO)[C@@H](O)[C@H](O)[C@@H]1O [5a, O^2-(α-D-Mannopyranosyl) 1-(N, N-Diethylamino)diazen-1-ium-1,2-diolate]",effect on number of intracellular L. major parasites,[3],borderline significance
same,nitrite recovery,Nitrite accumulation,little or no nitrite
same,NO generation on incubation with N-acetylglucosaminidase,[4]; parallel incubation to 9a,Negligible NO generation
same,half-life,"[2]; citrate buffer, pH 4.6, half-life pH 4.6, 0.05 M citrate pH 4.6, 37 °C",> 240 h
"[O-][N+](=NO[C@H]1O[C@H](CO)[C@@H](O)[C@H](O)[C@@H]1O)N1CCCC1 [5b, O^2-(α-D-Mannopyranosyl) 1-(Pyrrolidin-1-yl)diazen-1-ium-1,2-diolate]",effect on number of intracellular L. major parasites,[3],only one of the mannosides (5a) showed any activity
"CCN(CC)/[N+]([O-])=N/O[C@@H]1O[C@@H](C)[C@@H](O)[C@@H](O)[C@@H]1O [7a, O^2-(β-L-Fucopyranosyl) 1-(N,N-Diethylamino)diazen-1-ium-1,2-diolate]",effect on number of intracellular L. major parasites,[3],Neither of the fucose derivatives had any perceivable effect
"C[C@@H]1O[C@H](ON=[N+]([O-])N(C)C)[C@@H](O)[C@H](O)[C@@H]1O [7c, O^2-(β-L-Fucopyranosyl) 1-(N,N-Dimethylamino)diazen-1-ium-1,2-diolate]",effect on number of intracellular L. major parasites,[3],Neither of the fucose derivatives had any perceivable effect
"CCN(CC)/[N+]([O-])=N/O[C@@H]1O[C@H](CO)[C@@H](O)[C@H](O)[C@H]1NC(C)=O [9a, O^2-(N-Acetyl-β-D-glucosaminyl) 1-(N,N-Diethylamino)diazen-1-ium-1,2-diolate]",effect on number of intracellular L. major parasites,[3],highly significant decrease; also recorded: decidedly antileishmanial
same,increase of nitrite yield by macrophages,[5],approximately doubled
same,"k, first order rate constant of enzymatic hydrolysis",[6],0.00041 s⁻¹
same,nitrite recovery,Nitrite accumulation,10−20%
same,"k, first order rate constant of enzymatic hydrolysis",[4],0.00062 s⁻¹
same,toxicity to the macrophage host cells,[7],no observable toxicity
same,increase in hydrolysis rate relative to 9b,[2]; pH 7.4 phosphate buffer,> 20 fold
same,half-life,[2]; [8],~12 h
"CC(=O)N[C@H]1[C@H](O/N=[N+](\[O-])N2CCCC2)O[C@H](CO)[C@@H](O)[C@@H]1O [9b, O^2-(β-D-N-Acetylglucosaminyl) 1-(Pyrrolidin-1-yl)diazen-1-ium-1,2-diolate]",effect on number of intracellular L. major parasites,[3],highly significant decrease; also recorded: decidedly antileishmanial
same,"k, first order rate constant of enzymatic hydrolysis",[6],0.00036 s⁻¹
same,hydrolysis in PBS relative to 9a,"Nitrite accumulation; PBS, nitrite yield, 24 h",more than an order of magnitude slower
same,"k, first order rate constant of enzymatic hydrolysis",[4],0.00031 s⁻¹
same,toxicity to the macrophage host cells,[7],no observable toxicity
"CCN(CC)/[N+]([O-])=N/O[C@H]1C[C@@H](O)[C@H](O)[C@@H](CO)O1 [11a, O^2-[2-Deoxy-β-D-glucopyranosyl] 1-(N,N-Diethylamino)diazen-1-ium-1,2-diolate]",half-life,[2]; [8],~12 h
O=NO [Nitrite ion],effect on number of intracellular L. major parasites,[3],devoid of antileishmanial activity
"CCN(CC)/[N+]([O-])=N\OC1CCCCO1 (centres unmarked) [compound 12, O^2-Tetrahydropyran-2-yl 1-(N,N-Diethylamino)diazen-1-ium-1,2-diolate]",hydrolysis time,"[2]; all pH values studied, 37 °C",within minutes
"COC(=O)CCC(=O)NO[C@@H]1O[C@H](CO)[C@@H](O)[C@H](O)[C@H]1NC(C)=O [compound 13, N-(β-D-N′-Acetylglucosaminyloxy)succinamate O-Methyl Ester, reference compound]",effect on number of intracellular L. major parasites,[3],did not have any effect
